Test system: HEK-293T
Assay: Multiplex assay against HEK293T
Format: toxicity, cell-based
Settings: human
Summary of the method: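 Per cents of healthy-nucleus cells form the tubulin, mitochondrial-mass and membrane-permeability phenotype values. Live cells were stained at seeding with Hoechst33342, BioTracker Green Microtubule Cytoskeleton Dye, MitoTracker Red and Annexin V Alexa Fluor 680. After compound addition they were imaged on a CQ1 microscope at 37°C and 5% CO2, and CellPathfinder machine-learning gating split them into Hoechst high-intensity objects or normal cells, normal cells into healthy, pyknosed or fragmented nuclei, and pyknosed cells into mitotic or apoptotic.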

[1] = 12 h, 1 µM, compound concentration 1 uM, replicate 1
[2] = 12 h, 1 µM, compound concentration 1 uM, replicate 2
[3] = 12 h, 10 µM, compound concentration 10 uM, replicate 1
[4] = 12 h, 10 µM, compound concentration 10 uM, replicate 2
[5] = 24 h, 1 µM, compound concentration 1 uM, replicate 1
[6] = 24 h, 1 µM, compound concentration 1 uM, replicate 2
[7] = 24 h, 10 µM, compound concentration 10 uM, replicate 1
[8] = 24 h, 10 µM, compound concentration 10 uM, replicate 2
[9] = 48 h, 1 µM, compound concentration 1 uM, replicate 1
[10] = 48 h, 1 µM, compound concentration 1 uM, replicate 2
[11] = 48 h, 10 µM, compound concentration 10 uM, replicate 1
[12] = 48 h, 10 µM, compound concentration 10 uM, replicate 2

Compound: COc1c(C)cc(NC(=O)c2nn(Cc3ccc(F)cc3)c3c2CN(C(=O)c2ccc[nH]2)C[C@]3(C)C(N)=O)cc1C
- Population Apoptotic (%) [1]: 42%
- Population Fragmented Nuclei (%) [1]: 6%
- Population Healthy Nuclei (%) [1]: 79%
- Population Hoechst High Intensity Objects (%) [1]: 7%
- Population Membrane Permeable-Phenotype (%) [1]: 0%
- Population Mitochondria Different-Phenotype (%) [1]: 51%
- Population Mitotic Cells (%) [1]: 57%
- Population Normal (%) [1]: 92%
- Population Pyknosed Nuclei (%) [1]: 13%
- Population Tubulin-Different-Phenotype (%) [1]: 36%
- Total Cell Count [1]: 426
- Population Apoptotic (%) [2]: 38%
- Population Fragmented Nuclei (%) [2]: 7%
- Population Healthy Nuclei (%) [2]: 75%
- Population Hoechst High Intensity Objects (%) [2]: 5%
- Population Mitochondria Different-Phenotype (%) [2]: 58%
- Population Mitotic Cells (%) [2]: 61%
- Population Normal (%) [2]: 94%
- Population Pyknosed Nuclei (%) [2]: 17%
- Population Tubulin-Different-Phenotype (%) [2]: 29%
- Total Cell Count [2]: 304
- Population Apoptotic (%) [3]: 67%
- Population Fragmented Nuclei (%) [3]: 4%
- Population Healthy Nuclei (%) [3]: 77%
- Population Hoechst High Intensity Objects (%) [3]: 13%
- Population Membrane Permeable-Phenotype (%) [3]: 0%
- Population Mitochondria Different-Phenotype (%) [3]: 90%
- Population Mitotic Cells (%) [3]: 32%
- Population Normal (%) [3]: 86%
- Population Pyknosed Nuclei (%) [3]: 17%
- Population Tubulin-Different-Phenotype (%) [3]: 62%
- Total Cell Count [3]: 383
- Population Apoptotic (%) [4]: 59%
- Population Fragmented Nuclei (%) [4]: 6%
- Population Healthy Nuclei (%) [4]: 71%
- Population Mitochondria Different-Phenotype (%) [4]: 95%
- Population Mitotic Cells (%) [4]: 40%
- Population Pyknosed Nuclei (%) [4]: 21%
- Population Tubulin-Different-Phenotype (%) [4]: 63%
- Total Cell Count [4]: 285
- Population Apoptotic (%) [5]: 21%
- Population Fragmented Nuclei (%) [5]: 7%
- Population Healthy Nuclei (%) [5]: 80%
- Population Hoechst High Intensity Objects (%) [5]: 4%
- Population Membrane Permeable-Phenotype (%) [5]: 0%
- Population Mitochondria Different-Phenotype (%) [5]: 30%
- Population Mitotic Cells (%) [5]: 78%
- Population Normal (%) [5]: 95%
- Population Pyknosed Nuclei (%) [5]: 12%
- Population Tubulin-Different-Phenotype (%) [5]: 24%
- Total Cell Count [5]: 574
- Population Apoptotic (%) [6]: 51%
- Population Fragmented Nuclei (%) [6]: 5%
- Population Healthy Nuclei (%) [6]: 86%
- Population Mitochondria Different-Phenotype (%) [6]: 43%
- Population Mitotic Cells (%) [6]: 48%
- Population Pyknosed Nuclei (%) [6]: 7%
- Population Tubulin-Different-Phenotype (%) [6]: 16%
- Total Cell Count [6]: 422
- Population Apoptotic (%) [7]: 53%
- Population Fragmented Nuclei (%) [7]: 6%
- Population Healthy Nuclei (%) [7]: 73%
- Population Hoechst High Intensity Objects (%) [7]: 11%
- Population Membrane Permeable-Phenotype (%) [7]: 0%
- Population Mitochondria Different-Phenotype (%) [7]: 91%
- Population Mitotic Cells (%) [7]: 46%
- Population Normal (%) [7]: 88%
- Population Pyknosed Nuclei (%) [7]: 19%
- Population Tubulin-Different-Phenotype (%) [7]: 61%
- Total Cell Count [7]: 403
- Population Apoptotic (%) [8]: 67%
- Population Fragmented Nuclei (%) [8]: 5%
- Population Healthy Nuclei (%) [8]: 74%
- Population Hoechst High Intensity Objects (%) [8]: 15%
- Population Mitochondria Different-Phenotype (%) [8]: 92%
- Population Mitotic Cells (%) [8]: 32%
- Population Normal (%) [8]: 84%
- Population Tubulin-Different-Phenotype (%) [8]: 56%
- Total Cell Count [8]: 313
- Population Apoptotic (%) [9]: 21%
- Population Fragmented Nuclei (%) [9]: 11%
- Population Healthy Nuclei (%) [9]: 81%
- Population Hoechst High Intensity Objects (%) [9]: 2%
- Population Membrane Permeable-Phenotype (%) [9]: 1%
- Population Mitochondria Different-Phenotype (%) [9]: 25%
- Population Mitotic Cells (%) [9]: 78%
- Population Normal (%) [9]: 97%
- Population Pyknosed Nuclei (%) [9]: 6%
- Population Tubulin-Different-Phenotype (%) [9]: 18%
- Total Cell Count [9]: 920
- Population Apoptotic (%) [10]: 39%
- Population Fragmented Nuclei (%) [10]: 12%
- Population Hoechst High Intensity Objects (%) [10]: 3%
- Population Mitochondria Different-Phenotype (%) [10]: 28%
- Population Mitotic Cells (%) [10]: 60%
- Population Normal (%) [10]: 96%
- Population Tubulin-Different-Phenotype (%) [10]: 9%
- Total Cell Count [10]: 652
- Population Apoptotic (%) [11]: 60%
- Population Fragmented Nuclei (%) [11]: 8%
- Population Healthy Nuclei (%) [11]: 76%
- Population Hoechst High Intensity Objects (%) [11]: 14%
- Population Membrane Permeable-Phenotype (%) [11]: 0%
- Population Mitochondria Different-Phenotype (%) [11]: 93%
- Population Mitotic Cells (%) [11]: 39%
- Population Normal (%) [11]: 85%
- Population Pyknosed Nuclei (%) [11]: 15%
- Population Tubulin-Different-Phenotype (%) [11]: 66%
- Total Cell Count [11]: 467
- Population Apoptotic (%) [12]: 80%
- Population Fragmented Nuclei (%) [12]: 9%
- Population Healthy Nuclei (%) [12]: 81%
- Population Hoechst High Intensity Objects (%) [12]: 10%
- Population Mitochondria Different-Phenotype (%) [12]: 90%
- Population Mitotic Cells (%) [12]: 19%
- Population Normal (%) [12]: 89%
- Population Pyknosed Nuclei (%) [12]: 9%
- Population Tubulin-Different-Phenotype (%) [12]: 59%
- Total Cell Count [12]: 376

Compound: CSc1ccccc1N1CCN(CCCCCC(=O)NC2CCCc3ccccc32)CC1.Cl (stereo unspecified)
- Population Apoptotic (%) [1]: 45%
- Population Fragmented Nuclei (%) [1]: 6%
- Population Healthy Nuclei (%) [1]: 74%
- Population Hoechst High Intensity Objects (%) [1]: 8%
- Population Membrane Permeable-Phenotype (%) [1]: 0%
- Population Mitochondria Different-Phenotype (%) [1]: 68%
- Population Mitotic Cells (%) [1]: 54%
- Population Normal (%) [1]: 91%
- Population Pyknosed Nuclei (%) [1]: 18%
- Population Tubulin-Different-Phenotype (%) [1]: 59%
- Total Cell Count [1]: 391
- Population Hoechst High Intensity Objects (%) [2]: 12%
- Population Mitochondria Different-Phenotype (%) [2]: 75%
- Population Normal (%) [2]: 87%
- Population Pyknosed Nuclei (%) [2]: 19%
- Population Tubulin-Different-Phenotype (%) [2]: 43%
- Total Cell Count [2]: 322
- Population Apoptotic (%) [3]: 80%
- Population Fragmented Nuclei (%) [3]: 8%
- Population Healthy Nuclei (%) [3]: 68%
- Population Hoechst High Intensity Objects (%) [3]: 15%
- Population Membrane Permeable-Phenotype (%) [3]: 0%
- Population Mitochondria Different-Phenotype (%) [3]: 97%
- Population Mitotic Cells (%) [3]: 20%
- Population Normal (%) [3]: 84%
- Population Pyknosed Nuclei (%) [3]: 22%
- Population Tubulin-Different-Phenotype (%) [3]: 59%
- Total Cell Count [3]: 316
- Population Apoptotic (%) [4]: 79%
- Population Fragmented Nuclei (%) [4]: 5%
- Population Healthy Nuclei (%) [4]: 74%
- Population Hoechst High Intensity Objects (%) [4]: 16%
- Population Normal (%) [4]: 83%
- Population Pyknosed Nuclei (%) [4]: 19%
- Population Tubulin-Different-Phenotype (%) [4]: 65%
- Total Cell Count [4]: 304
- Population Apoptotic (%) [5]: 36%
- Population Fragmented Nuclei (%) [5]: 8%
- Population Healthy Nuclei (%) [5]: 79%
- Population Hoechst High Intensity Objects (%) [5]: 4%
- Population Membrane Permeable-Phenotype (%) [5]: 0%
- Population Mitochondria Different-Phenotype (%) [5]: 50%
- Population Mitotic Cells (%) [5]: 63%
- Population Normal (%) [5]: 95%
- Population Pyknosed Nuclei (%) [5]: 11%
- Population Tubulin-Different-Phenotype (%) [5]: 41%
- Total Cell Count [5]: 508
- Population Apoptotic (%) [6]: 41%
- Population Healthy Nuclei (%) [6]: 75%
- Population Hoechst High Intensity Objects (%) [6]: 7%
- Population Mitochondria Different-Phenotype (%) [6]: 70%
- Population Mitotic Cells (%) [6]: 58%
- Population Normal (%) [6]: 92%
- Population Pyknosed Nuclei (%) [6]: 16%
- Population Tubulin-Different-Phenotype (%) [6]: 44%
- Total Cell Count [6]: 356
- Population Apoptotic (%) [7]: 75%
- Population Fragmented Nuclei (%) [7]: 5%
- Population Healthy Nuclei (%) [7]: 70%
- Population Hoechst High Intensity Objects (%) [7]: 21%
- Population Membrane Permeable-Phenotype (%) [7]: 0%
- Population Mitochondria Different-Phenotype (%) [7]: 98%
- Population Mitotic Cells (%) [7]: 24%
- Population Normal (%) [7]: 78%
- Population Pyknosed Nuclei (%) [7]: 23%
- Population Tubulin-Different-Phenotype (%) [7]: 53%
- Total Cell Count [7]: 303
- Population Apoptotic (%) [8]: 69%
- Population Fragmented Nuclei (%) [8]: 7%
- Population Healthy Nuclei (%) [8]: 73%
- Population Hoechst High Intensity Objects (%) [8]: 20%
- Population Mitochondria Different-Phenotype (%) [8]: 97%
- Population Mitotic Cells (%) [8]: 30%
- Population Normal (%) [8]: 79%
- Population Pyknosed Nuclei (%) [8]: 18%
- Population Tubulin-Different-Phenotype (%) [8]: 48%
- Total Cell Count [8]: 315
- Population Apoptotic (%) [9]: 32%
- Population Fragmented Nuclei (%) [9]: 10%
- Population Healthy Nuclei (%) [9]: 78%
- Population Hoechst High Intensity Objects (%) [9]: 4%
- Population Membrane Permeable-Phenotype (%) [9]: 0%
- Population Mitochondria Different-Phenotype (%) [9]: 39%
- Population Mitotic Cells (%) [9]: 67%
- Population Normal (%) [9]: 95%
- Population Pyknosed Nuclei (%) [9]: 10%
- Population Tubulin-Different-Phenotype (%) [9]: 27%
- Total Cell Count [9]: 747
- Population Apoptotic (%) [10]: 45%
- Population Healthy Nuclei (%) [10]: 76%
- Population Hoechst High Intensity Objects (%) [10]: 6%
- Population Mitochondria Different-Phenotype (%) [10]: 59%
- Population Mitotic Cells (%) [10]: 54%
- Population Normal (%) [10]: 93%
- Population Pyknosed Nuclei (%) [10]: 13%
- Population Tubulin-Different-Phenotype (%) [10]: 31%
- Total Cell Count [10]: 471
- Population Apoptotic (%) [11]: 76%
- Population Fragmented Nuclei (%) [11]: 11%
- Population Healthy Nuclei (%) [11]: 73%
- Population Hoechst High Intensity Objects (%) [11]: 28%
- Population Membrane Permeable-Phenotype (%) [11]: 0%
- Population Mitochondria Different-Phenotype (%) [11]: 97%
- Population Mitotic Cells (%) [11]: 23%
- Population Normal (%) [11]: 71%
- Population Pyknosed Nuclei (%) [11]: 14%
- Population Tubulin-Different-Phenotype (%) [11]: 67%
- Total Cell Count [11]: 365
- Population Apoptotic (%) [12]: 56%
- Population Fragmented Nuclei (%) [12]: 13%
- Population Hoechst High Intensity Objects (%) [12]: 18%
- Population Mitochondria Different-Phenotype (%) [12]: 93%
- Population Mitotic Cells (%) [12]: 43%
- Population Normal (%) [12]: 81%
- Population Pyknosed Nuclei (%) [12]: 13%
- Population Tubulin-Different-Phenotype (%) [12]: 56%
- Total Cell Count [12]: 385
